Where two headings read alike, the source gives them in different places. Values belong to the compound of their own block, whether it stands above or below them.
Tests used:
[1] = format: in vivo, human; details: for concentration at 2 h / concentration at 4 h / concentration at 6 h / concentration at 8 h: human, plasma, oral; for Cthrough (through concentration): patient on sildenafil 40 mg tid, bosentan 125 mg bid, ritonavir-boosted PI
[2] = cited from earlier work
phosphodiesterase = details: same phosphodiesterase specificity as sildenafil; cited from earlier work
[3] = Plasma concentrations of protease inhibitors; format: in vivo, human; details: for concentration at 2 h / concentration at 4 h / concentration at 6 h / concentration at 8 h: human, plasma, oral; for Plasma concentration, t0: t0, 8 a.m., before intake of antiretroviral dose, fosamprenavir 700 mg bid
Procedure, shortened: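 Heparinized venous blood was drawn before the morning antiretroviral dose (T0) and at 2, 4, 6 and 8 h after it. Plasma was separated by centrifugation and stored at −80 °C. PI levels were measured by a validated HPLC method.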

[4] = cited from earlier work; remark: listed apart in the source
[5] = cited from earlier work; remark: listed apart in the source
[6] = Clinical course of the patient: hemodynamics, functional class, tolerability; format: in vivo, human
[7] = coadministered with lopinavir/ritonavir

Plasma concentrations as % of the parent drug ([1]; during the study, patient on ritonavir-boosted PI): 40-50%
Plasma concentration, t2 ([1]; t2, 10 a.m., 2 hours after intake of sildenafil and bosentan): 0.05833 µg/mL
Plasma concentration, t4 ([1]; t4, noon, 4 hours after intake of sildenafil and bosentan): 0.06185 µg/mL
Plasma concentration, t6 ([1]; t6, 2 p.m., 6 hours after intake of sildenafil and bosentan): 0.14095 µg/mL
Plasma concentration, t8 ([1]; t8, 4 p.m., 8 hours after intake of sildenafil and bosentan): 0.12135 µg/mL
SMILES: CCCc1nn(C)c2c(=O)[nH]c(-c3cc(S(=O)(=O)N4CCNCC4)ccc3OCC)nc12 [N-desmethylsildenafil]
Plasma levels as % of the parent drug ([2]; metabolite relative to sildenafil): 40-50%
Potency relative to sildenafil (phosphodiesterase): about half the potency

concentration at 2 h [3]: 1.68 µg/mL
concentration at 4 h [3]: 3.96 µg/mL
concentration at 6 h [3]: 2.17 µg/mL
concentration at 8 h [3]: 1.89 µg/mL
Cthrough ([3]; patient on fosamprenavir 700 mg bid, ritonavir 100 mg bid): 1495 ng/mL
Plasma levels versus therapeutic ranges ([3]; patient, therapeutic ranges from ref 16): within therapeutic ranges
Plasma concentration, t0 ([3]; ritonavir 100 mg bid): 1.495 µg/mL
SMILES: CC(C)CN(C[C@@H](O)[C@H](Cc1ccccc1)NC(=O)O[C@H]1CCOC1)S(=O)(=O)c1ccc(N)cc1 [amprenavir]

concentration at 2 h [1]: 3.37 µg/mL
concentration at 4 h [1]: 1.75 µg/mL
concentration at 6 h [1]: 1.31 µg/mL
concentration at 8 h [1]: 1.23 µg/mL
Cthrough (through concentration) [1]: 1546.53 ng/mL
SMILES: COc1ccccc1Oc1c(NS(=O)(=O)c2ccc(C(C)(C)C)cc2)nc(-c2ncccn2)nc1OCCO [bosentan]
Increase of Cmax ([4]; by steady-state sildenafil, healthy volunteers): 42%
Increase in AUC at steady state [4, 7]: 422%
Increase in Cmax at steady state [4, 7]: 512%

concentration at 2 h [3]: < 0.05 µg/mL
concentration at 4 h [3]: < 0.05 µg/mL
concentration at 6 h [3]: < 0.05 µg/mL
concentration at 8 h [3]: < 0.05 µg/mL
Plasma levels in all of the samples ([3]; ritonavir 100 mg bid, bosentan coadministered): undetectable
Plasma concentration, t0 ([3]; ritonavir 100 mg bid): <0.05 µg/mL
SMILES: CC(C)c1nc(CN(C)C(=O)N[C@H](C(=O)N[C@@H](Cc2ccccc2)C[C@H](O)[C@H](Cc2ccccc2)NC(=O)OCc2cncs2)C(C)C)cs1 [ritonavir]

Plasma concentration versus the therapeutic range ([1]; coadministration of sildenafil and ritonavir-boosted PI): above the therapeutic range
concentration at 2 h [1]: 0.925 µg/mL
concentration at 4 h [1]: 0.566 µg/mL
concentration at 6 h [1]: 1.73 µg/mL
concentration at 8 h [1]: 0.9 µg/mL
Cthrough (through concentration) [1]: 276.94 ng/mL
SMILES: CCCc1nn(C)c2c(=O)[nH]c(-c3cc(S(=O)(=O)N4CCN(C)CC4)ccc3OCC)nc12 [sildenafil]
Plasma concentration at which maximal reductions in PAP and PVR were obtained [5]: ~100 ng/mL
Increase of AUC ([4]; with ritonavir 500 mg twice daily): 11 fold
Mean PAP ([6]; May 2012, worsening exertional dyspnea on sildenafil 20 mg tid): 47 mmHg
Mean PAP ([6]; October 2012, after sildenafil increased to 40 mg tid, bosentan 125 mg bid): 40 mmHg
6-minute walking test ([6]; October 2012, sildenafil 40 mg tid, bosentan 125 mg bid): 479 m
NYHA stage change ([6]; after introduction of sildenafil 20 mg tid): from NYHA stage III to NYHA stage II
Mean PAP ([6]; after sildenafil 20 mg tid was added to bosentan, previously 63 mmHg): 43 mmHg
Eye fundus examination versus baseline ([6]; during follow-up): no significant changes
Influence on systemic blood pressure ([6]; measured regularly during the investigation): no significant influence
Adverse reactions during follow-up ([6]; patient with raised sildenafil levels, headache, flushing, dyspepsia, priapism): did not report any adverse reactions
tmax ([2]; healthy adults, 20 mg tid, oral): approximately 1 hour
Cmax ([2]; healthy adults, sildenafil 20 mg tid): about 145 ng/mL
